One test concerns PC-12. In words: Effective dose to protect PC12 cells from beta-Amyloid (BA) insult was determined using MTT reduction assay. It counts as functional. The settings on record: Rattus norvegicus, read-out: ED50 (the source's name). The essentials:
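PC12 cells in high-glucose DMEM with 10% horse serum, 5% fetal calf serum and 1% penicillin/streptomycin were plated overnight. They were then co-incubated 24 h with βA(1-42) (DMSO stock) and test compound at five concentrations, final DMSO <1%. MTT was added for 1 h at 37 °C, then lysing buffer overnight at 37 °C, and OD read at 570 nm. Viability was referenced to DMSO-only and βA-only wells. ED50 came from dose–response curves; curcumin was the positive control.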
For orientation: Formazan colour is commonly taken as a measure of viable cells.

Another test concerns IMR-32. The experiment in a line: Effective dose to protect IMR-32 cells from beta-Amyloid (BA) insult was determined using MTT reduction assay. Format: functional. The settings on record: Homo sapiens, read-out: ED50 (the source's name). A digest of the protocol:
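IMR-32 human neuroblastoma cells in Minimum Essential Medium with Earle's salts and L-glutamine, 10% fetal bovine serum and 1% penicillin/streptomycin were run as in the PC12 protocol. Cells were co-exposed 24 h to βA(1-42) and test compound at five concentrations, final DMSO <1%. MTT was reduced for 1 h at 37 °C, then lysed overnight, with OD read at 570 nm. ED50 came from dose–response curves.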

Consider eleven compounds from ChEMBL document CHEMBL1147607, “Side-chain length is important for shogaols in protecting neuronal cells from beta-amyloid insult” (2004).

As to `CCCCCCCCCCC/C=C/C(=O)CCc1ccc(O)c(OC)c1`, the EC50 with PC-12 came to 0.2 µM; in the test with IMR-32 it was 0.5 µM.
On the same counts, the results for `CCCCC/C=C/C(=O)CCc1ccc(O)c(OC)c1` [SHOGAOL] are 16.3 µM and 24.2 µM.
As to `COc1cc(/C=C/C(=O)CC(=O)/C=C/c2ccc(O)c(OC)c2)ccc1O` [CURCUMIN], the EC50 with PC-12 came to 17.1 µM; in the test with IMR-32, 23.9 µM.
The corresponding values for `CCCCCC/C=C/C(=O)CCc1ccc(O)c(OC)c1` are 8.6 µM and 12 µM.
On the same counts, the results for `CCCC/C=C/C(=O)CCc1ccc(O)c(OC)c1` are 29 µM and 37.4 µM.
On the same counts, the results for `CCCCCCCCCC/C=C/C(=O)CCc1ccc(O)c(OC)c1` are 0.5 µM and 1.4 µM.
`CCCCCCC/C=C/C(=O)CCc1ccc(O)c(OC)c1`: the EC50 in the test on PC-12 amounted to 5.9 µM; with IMR-32 it was 8.8 µM.
On the same counts, the results for `CCCCCCCCC/C=C/C(=O)CCc1ccc(O)c(OC)c1` are 1.8 µM and 3.3 µM.
With `CCC/C=C/C(=O)CCc1ccc(O)c(OC)c1`, the EC50 worked out at 45.9 µM in the test on PC-12 and 61.2 µM with IMR-32.
The corresponding values for `COc1cc(CCC(C)=O)ccc1O` [ZINGERONE] are greater than 129 µM and greater than 129 µM.
On the same counts, the results for `CCCCCCCC/C=C/C(=O)CCc1ccc(O)c(OC)c1` are 4.4 µM and 6.2 µM.
